WT yeast gro inh – growth inhibition of WT yeast, mitochondrial fusion screen; mitochondrial fusion phenotypic screen, WT strain; inhibition, % at 10 µM; actives 2.1% (n = 190,000); AID 1362; in the data active = inhibition above about 58%; tested in S. cerevisiae
PMI act – activators of human phosphomannose isomerase | purified human PMI, coupled resazurin fluorescence, 20 min; stronger effect = higher value; 1 = vehicle control, 0 substrate-free wells | actives 0.005% (n = 190,000) | activation factor at 20 µM;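 active = activation factor of 2 or more at 20 µM, relative to plate controls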
Target sequence (P34949 whole entry, looked up): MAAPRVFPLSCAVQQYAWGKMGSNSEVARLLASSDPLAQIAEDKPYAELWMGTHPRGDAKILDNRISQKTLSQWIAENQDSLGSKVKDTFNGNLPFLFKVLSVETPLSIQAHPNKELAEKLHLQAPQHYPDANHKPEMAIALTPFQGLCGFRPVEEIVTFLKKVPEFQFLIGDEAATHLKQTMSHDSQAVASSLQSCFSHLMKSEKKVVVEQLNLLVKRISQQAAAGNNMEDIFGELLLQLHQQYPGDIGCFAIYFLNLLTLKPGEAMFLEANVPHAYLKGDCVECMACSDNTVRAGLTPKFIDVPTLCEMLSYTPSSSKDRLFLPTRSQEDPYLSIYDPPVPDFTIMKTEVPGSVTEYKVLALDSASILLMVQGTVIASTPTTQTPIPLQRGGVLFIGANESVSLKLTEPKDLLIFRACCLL
L major viab – Leishmania major promastigote growth inhibition; AID 1063; Leishmania major promastigotes, resazurin fluorescence viability; inhibition, % at 10 µM; actives 9% (n = 200,000); in the data active = inhibition above about 50%;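 note: promastigotes grown with compound for 44 hours at 28 °C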
PMI act satM6P – PMI (human) activation, high substrate; actives 0.34% (n = 190,000); activation factor at 20 µM; coupled PMI enzyme assay, resazurin fluorescence, 20 min; stronger effect = higher value; 1 = untreated enzyme, 0 = substrate-free blank; AID 1216; P34949;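 active = activation factor of 2 or more at 20 µM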
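Test system: human phosphomannose isomerase with PGI, G6PDH, diaphorase coupling enzymes; Amount: PMI at 15 ng/mL final; Reagent: Mannose-6-phosphate 1.0 mM (near-saturating) plus 0.22 mM NADP+; Timing: 20 min, room temperature; Technique: resorufin fluorescence at Ex 544/Em 590 nm; Dosing: 20 µM single dose.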
Diaphorase act – activates diaphorase or chemically reduces, flagging diaphorase assay artifacts. actives 0.005% (n = 190,000). Diaphorase/resazurin coupled assay, resorufin fluorescence, 16 min; stronger effect = higher value; 1 = vehicle wells, 0 = NADH-free wells. activation factor at 20 µM;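 active = diaphorase activity raised at least twofold by the compound at 20 µM; inactive = activation factor below 2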
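Assay system: Purified diaphorase enzyme from Clostridium kluyveri | Amount: Enzyme 0.07 U/mL final | Dosing: Compound 20 µM once, DMSO 1% | Timing: 16 min reaction at room temperature | Detection: Fluorescence, excitation 544 nm and emission 590 nm | Evaluation: Higher resorufin formation from activation or reduction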
A number is an active result; n = inactive. This is a sample that favours compounds with a hit; in the whole collection about 10% have one here.

SMILES	WT yeast gro inh	PMI act	L major viab	PMI act satM6P	Diaphorase act
N#Cc1c(NC(=S)NC(=O)C2CCCC2)sc2c1CCCCC2	66.4	n	n	n	n
O=C(Cn1ccc(C(F)(F)F)n1)Nc1cccc(S(=O)(=O)N2CCCCC2)c1	n	n	n	n	n
S=C(Nc1ccccc1Cl)N(CCCN1CCOCC1)Cc1ccco1	n	n	85	n	n
CCOc1cc(CNCCCN2CCOCC2)ccc1OCC(=O)NC(C)(C)C	n	n	n	n	n
C=CCNc1nc(NCc2ccccc2)c(C#N)c2c1CN(C)CC2	n	n	n	n	n
CC(C)(C)CC(=O)NC(=S)NCCc1ccccc1	n	n	89.8	n	n
CCOc1ccccc1CN1C(=O)c2ccccc2C1C(=O)NC(C)CC (stereo not drawn)	n	n	84.4	n	n
CCN(CC)S(=O)(=O)c1cccc(C(=O)N/N=C/c2cccc(O)c2O)c1	n	n	98	n	n
CC1CCCCN1C(=O)Nc1cccc(C(F)(F)F)c1 (stereo not drawn)	n	n	n	n	n
CCCCC[n+]1cccc2c3ccccc3ccc21	n	n	100.3	n	n
COc1ccccc1NC1=C(N2CCCCC2)C(=O)c2ccccc2C1=O	n	n	99.8	n	n
CC(C)(C)c1ccc(S(=O)(=O)N2CCC(CO)(CC3CCCCO3)CC2)cc1 (stereo not drawn)	n	n	n	n	n
COCCN(C(=S)Nc1ccc(C)cc1C)C(C)c1ccco1 (stereo not drawn)	n	n	n	n	n
O=C(c1ccccc1C(=O)N(c1ccccc1)c1ccccc1)N1CCCCC1	n	n	n	n	n
CCn1c(COc2cc(C)ccc2C(C)C)nnc1SCC(=O)Nc1nccs1	n	n	n	n	n
COc1ccc(N2CCN(S(=O)(=O)c3cc(C)ccc3OC)CC2)cc1	n	n	n	n	n
Cc1cc(Cl)c(S(=O)(=O)Nc2ccc3c(c2)OCO3)cc1OCC(N)=O	n	n	n	n	n
COc1ccc(-c2nnc(SCC(=O)Nc3ccc4c(c3)OCCO4)n2N)cc1OC	n	n	n	n	n
COc1ccc(CN2CC(=O)N(c3ccc(C)c(C)c3)C2=S)cc1OC	n	n	52	n	n
O=S(=O)(c1ccc(F)cc1)n1ccc(-c2cccc(OCc3ccc(Cl)cc3Cl)c2)n1	n	n	n	n	n
COc1ccc(OC)c(C(C)NC(=O)Nc2cccc(C(C)=O)c2)c1 (stereo not drawn)	n	n	n	n	n
CCCCC(=O)OCC(=O)Nc1ccc(C)c(F)c1	n	n	n	n	n
Cc1c(Cl)cccc1NC(=S)NCC(c1cccnc1)N(C)C (stereo not drawn)	n	n	n	n	n
COc1ccc(OC)c(/C=C/c2c([N+](=O)[O-])c(=O)n(C)c(=O)n2C)c1	n	n	n	n	n
O=C1CCc2cc(S(=O)(=O)NC(Cc3ccccc3)C(=O)N3CCN(c4ccccn4)CC3)ccc2N1 (stereo not drawn)	n	n	n	n	n
SMILES	WT yeast gro inh	PMI act	L major viab	PMI act satM6P	Diaphorase act
Cc1ccc(-n2nc(C)c(NC(=O)CCl)c2C)cc1C	n	n	56.1	n	n
CC(=O)c1nnn(-c2nc(N)nc(N(c3ccccc3)c3ccccc3)n2)c1C	n	n	91.7	n	n
COc1ccc(CN(C(=O)CSc2nnc(-c3ccccc3C)o2)c2ccc(F)cc2)cc1	n	n	n	n	n
Cc1ccc(-n2c(CCc3ccccc3)nnc2SCC(=O)NCc2ccccc2)cc1C	n	n	54.0	n	n
CCNc1nc(SCCOc2ccc(Cl)cc2Cl)nc(N(C)C)n1	63.8	n	56.3	n	n
CN(C)c1ccc(NC(=O)Cn2ncn3c(cc4ccccc43)c2=O)cc1	n	n	58	n	n
CCN(CC(=O)NC(C)(C)C)C(=O)CCl	n	n	n	n	n
Cc1ccc(C)c(-n2cc[nH]c2=S)c1	n	n	n	n	n
CN1CCN(C(=O)C2=C[C@@H](c3csc4ccccc34)C[C@@H](OCc3ccc(CO)cc3)O2)CC1	n	n	90	n	n
Cc1cccc(-n2cc(CN3CCN(Cc4nccn4C)CC3)c(-c3cccc(F)c3)n2)c1	86.1	n	89.7	n	n
Cc1ccc(NN=C2c3ccccc3-c3ccccc32)cc1	n	n	n	2.2	n
CCC(C)c1ccc(NC(=S)Nc2ccc(OC)cc2)cc1 (stereo not drawn)	72	n	n	n	n
